The source made the active and inactive calls. The calls are words filed in the database; no cut-off is given here.
Test system: Cavia porcellus
Test: Compound was evaluated in the guinea pig anaphylaxis test for in vivo activity; Inactive, treated 12/19, control 16/20
Type: functional, organism-based
Conditions: not given

With `Cn1c(=O)c2[nH]cnc2n(C)c1=O` the Activity was “inactive”.

Species on record: Homo sapiens
Test: Inhibitory activity against histamine release from antigen-challenged, sensitized human basophils
Type: functional
Conditions: not given
How it was run: (§1)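 Histamine release was induced by antigen challenge of sensitized human basophils in vitro. Compounds were first screened at a single concentration. Those reducing release by more than 50% went on to concentration-response testing to estimate IC50. Values are given with standard error and number of experiments.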

For `C=CCn1nc(C)c2c(C)nc(CCC)n2c1=O`, the IC50 was over 48 µM.

Same assay, conditions: Homo sapiens

`CCCc1nc(C)c2c(CC)nnc(O)n12` and `CCCc1nnc(O)n2c(CCC)nc(C)c12` are within 1.5-fold of each other in IC50: 15.6 µM for the first, 16 µM for the second.

Going from `CCCc1nc(C)c2c(C)nnc(O)n12` to `CCCc1nc(C)c2c(C)nnc(SC)n12`, the IC50 rises from 14 µM to over 48 µM. The first is the more potent here.

Compared with `Cc1nc(C)n2c(=O)n(C)ncc12`, `CCCc1nc(C)c2cnn(C)c(=O)n12` is lower in IC50: over 48 µM for the first, 20 µM for the second.

`CC(C)c1ncn2c(S)nncc12` and `CSc1nncc2c(C(C)C)ncn12` cannot be ordered by IC50: over 48 µM for the first, over 48 µM for the second.

`Cc1nc(C)n2c(O)nncc12` and `CCCc1nc(C)n2c(O)nncc12` cannot be ordered by IC50: over 48 µM for the first, over 48 µM for the second.

`CSc1nnc(-c2ccccc2)c2c(C)nc(C(C)C)n12` and `CCCc1nc(C)c2c(-c3ccccc3)nnc(SC)n12` cannot be ordered by IC50: over 48 µM for the first, over 48 µM for the second.

`CCCc1nc(C)c2c(C)nn(CC)c(=O)n12` and `CCCc1nc(C)c2c(C)nn(CCC)c(=O)n12` cannot be ordered by IC50: over 48 µM for the first, over 48 µM for the second.

First: CC(C)(C)c1nc(Br)c2cnnc(O)n12
Second: CCCc1nc(Br)c2cnnc(O)n12
The IC50 of the first is lower: 19 µM for the first, over 48 µM for the second. The first is the more potent here.

`Cc1ncc2cnnc(S)n12` and `CSc1nncc2cnc(C)n12` cannot be ordered by IC50: over 48 µM for the first, over 48 µM for the second.

`CCOC(=O)CSc1nncc2c(C)nc(C)n12` and `CSc1nncc2c(C)nc(C)n12` cannot be ordered by IC50: over 48 µM for the first, over 48 µM for the second.

`CCCc1ncn2c(S)nncc12` and `CCc1ncn2c(S)nncc12` cannot be ordered by IC50: over 48 µM for the first, over 48 µM for the second.

`CCOC(=O)/C(=C(\O)OCC)c1nncc2cncn12` and `CCOC(=O)CSc1nncc2cncn12` cannot be ordered by IC50: over 48 µM for the first, over 48 µM for the second.

`C=CCn1ncc2c(C)nc(C(C)(C)C)n2c1=O` and `C=CCn1ncc2c(C)nc(C)n2c1=O` cannot be ordered by IC50: over 48 µM for the first, 73 µM for the second.

`CCn1ncc2c(C)nc(C(C)C)n2c1=O` and `Cc1nc(C(C)C)n2c(S)nncc12` cannot be ordered by IC50: over 48 µM for the first, over 48 µM for the second.

`C=CCn1ncc2c(C)nc(CCC)n2c1=S` and `C=CCn1ncc2c(C)nc(CC)n2c1=O` cannot be ordered by IC50: over 48 µM for the first, over 48 µM for the second.

`C=CCn1ncc2c(C)ncn2c1=O` and `C=CCn1ncc2c(CC)ncn2c1=O` cannot be ordered by IC50: over 48 µM for the first, over 48 µM for the second.

`Oc1nncc2cncn12` and `Sc1nncc2cncn12` cannot be ordered by IC50: over 48 µM for the first, over 48 µM for the second.

`Oc1nncc2cnc(Cc3ccccc3)n12` and `Oc1nncc2cnc(-c3ccccc3)n12` cannot be ordered by IC50: over 48 µM for the first, over 48 µM for the second.

`C=CCn1nc(Br)c2c(Br)nc(CCC)n2c1=O` and `C=CCn1nc(C)c2c(C)nc(CCC)n2c1=O` cannot be ordered by IC50: over 48 µM for the first, 69 µM for the second.

`CCCc1nnc(O)n2c(C)nc(C)c12` and `CCCCc1nnc(O)n2c(CCC)nc(C)c12` cannot be ordered by IC50: over 48 µM for the first, over 48 µM for the second.

Going from `CCCc1nc(C)c2cnnc(NCCN(C)C)n12` to `CCCc1nc(C)c2cnnc(S)n12`, the IC50 falls from over 48 µM to 10 µM.

`COCc1nc(C)c2cnnc(S)n12` and `COCc1ncc2cnnc(SC)n12` cannot be ordered by IC50: over 48 µM for the first, over 48 µM for the second.

`C(=C\CSc1nncc2cncn12)/CSc1nncc2cncn12` and `O=C(CSc1nncc2cncn12)c1ccccc1` cannot be ordered by IC50: over 48 µM for the first, over 48 µM for the second.

First: CCc1nnc(O)n2c(CC)nc(C)c12
Second: CCc1nnc(O)n2c(C(C)CC)nc(C)c12 (configuration not stated)
The IC50 of the first is 1.9-fold lower: 24 µM for the first, 45 µM for the second. The first is the more potent here.

`C=CCn1ncc2c(CC)ncn2c1=S` and `C=CCn1ncc2c(CCC)ncn2c1=O` cannot be ordered by IC50: over 48 µM for the first, over 48 µM for the second.

`CCCc1nc(C)c2cnn(CC(O)CO)c(=O)n12` (configuration not stated) and `C=CCn1ncc2c(C)nc(Cc3ccccc3)n2c1=O` cannot be ordered by IC50: over 48 µM for the first, over 48 µM for the second.

`COCc1ncc2cnnc(O)n12` and `CCCc1ncc2cnnc(S)n12` cannot be ordered by IC50: over 48 µM for the first, over 48 µM for the second.

`Cc1ncn2c(NCc3ccco3)nncc12` and `CCc1ncn2c(O)nncc12` cannot be ordered by IC50: over 48 µM for the first, over 48 µM for the second.

Going from `O/C(=C/c1nncc2cncn12)c1ccccc1` to `C=CCSc1nncc2cnc(-c3ccccc3)n12`, the IC50 rises from 38 µM to over 48 µM.

`c1ncn2c(NC3CCCC3)nncc12` and `CCCc1ncn2c(O)nncc12` cannot be ordered by IC50: over 48 µM for the first, over 48 µM for the second.

`CCCc1nc(C)c2c(-c3ccccc3)nnc(O)n12` and `CCc1nc(C)c2c(-c3ccccc3)nnc(O)n12` cannot be ordered by IC50: over 48 µM for the first, over 48 µM for the second.

`C=CCSc1nncc2c(C)nc(-c3ccccc3)n12` and `Cc1nc(-c2ccccc2)n2c(O)nncc12` cannot be ordered by IC50: over 48 µM for the first, over 48 µM for the second.

`CCc1nnc(S)n2c(C(C)CC)nc(C)c12` (configuration not stated) and `CCCc1nc(C)c2c(C(C)C)nnc(S)n12` cannot be ordered by IC50: over 48 µM for the first, over 48 µM for the second.

`CCCC1NN=C(SC)n2c1cnc2C` (configuration not stated) and `Cn1c(=O)c2nc[nH]c2n(C)c1=O.O` [THEOPHYLLINE] cannot be ordered by IC50: over 48 µM for the first, 335 µM for the second.

`Oc1nncc2c(Br)nc(Cc3ccccc3)n12` and `Sc1nncc2cnc(-c3cccc(Cl)c3)n12` cannot be ordered by IC50: over 48 µM for the first, over 48 µM for the second.

Species on record: Homo sapiens
Test: Inhibitory activity against histamine release from antigen-challenged, sensitized human basophils; Fluorescent compound, obscuring the histamine assay
Type: functional
Conditions: not given
How it was run: as §1

For `Cc1nnc(O)n2c(C)nc(C)c12`, the IC50 was “Fluoroescent compound, obscuring the histamine assay”.

Species on record: Mus musculus
Test: Effective dose in mouse PCA test
Type: functional
Conditions: not given
How it was run: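 Female CFW mice were passively sensitized with 50 µL of diluted homologous IgE-containing serum iv. Two days later compound was given po, 1 h before iv ovalbumin antigen plus Evans Blue dye. Mice were killed after 20 min, and each lesion area was scored as the product of two normal diameters.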

`CCCc1nc(C)c2c(CC)nnc(O)n12` and `CCCc1nnc(O)n2c(CCC)nc(C)c12` are within 1.5-fold of each other in ED50: 146 mg/kg for the first, 114 mg/kg for the second.

`CCCc1nc(C)c2c(C)nnc(O)n12` and `Cn1c(=O)c2nc[nH]c2n(C)c1=O.O` [THEOPHYLLINE] are within 1.5-fold of each other in ED50: 109 mg/kg for the first, 140 mg/kg for the second.
